In ChEMBL document CHEMBL3259660, “Haloemodin as novel antibacterial agent inhibiting DNA gyrase and bacterial topoisomerase I” (J Med Chem, 2014):
Converted amounts (≈) assume the structure as drawn.

Tests used:
Staphylococcus aureus = experiment: Antibacterial activity against methicillin-sensitive Staphylococcus aureus assessed as growth inhibition by agar dilution assay; type: functional
How it was run: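 Agar dilution MIC per CLSI (aerobic and anaerobic methods); compounds dissolved in DMSO, reference antibiotics in sterile water. MIC taken as lowest concentration with no visible growth; determined at least twice on separate days, higher value reported. Clinical isolate ranges summarized as MIC50/MIC90.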

Pseudomonas aeruginosa = experiment: Antibacterial activity against Pseudomonas aeruginosa assessed as growth inhibition by agar dilution assay; type: functional
How it was run: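 CLSI agar dilution MIC against aerobic and anaerobic strains. Test compounds were dissolved in DMSO and reference antibiotics in sterile water. MIC was taken as the lowest concentration showing no bacterial growth. Each MIC was determined at least twice on separate days, and the higher value was reported. E. coli PQ 37 was cultured in LA medium.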

DNA topoisomerase 1 = target: T1, DNA topoisomerase 1 (Homo sapiens, UniProt P11387); experiment: Inhibition of human topoisomerase 1-mediated pHOT-1 DNA relaxation at 10 to 150 uM treated with pHOT-1 substrate for 15 mins prior to enzyme addition for 30 mins by agarose gel electrophoresis; settings: 0.5 h
T1 sequence (P11387 whole entry): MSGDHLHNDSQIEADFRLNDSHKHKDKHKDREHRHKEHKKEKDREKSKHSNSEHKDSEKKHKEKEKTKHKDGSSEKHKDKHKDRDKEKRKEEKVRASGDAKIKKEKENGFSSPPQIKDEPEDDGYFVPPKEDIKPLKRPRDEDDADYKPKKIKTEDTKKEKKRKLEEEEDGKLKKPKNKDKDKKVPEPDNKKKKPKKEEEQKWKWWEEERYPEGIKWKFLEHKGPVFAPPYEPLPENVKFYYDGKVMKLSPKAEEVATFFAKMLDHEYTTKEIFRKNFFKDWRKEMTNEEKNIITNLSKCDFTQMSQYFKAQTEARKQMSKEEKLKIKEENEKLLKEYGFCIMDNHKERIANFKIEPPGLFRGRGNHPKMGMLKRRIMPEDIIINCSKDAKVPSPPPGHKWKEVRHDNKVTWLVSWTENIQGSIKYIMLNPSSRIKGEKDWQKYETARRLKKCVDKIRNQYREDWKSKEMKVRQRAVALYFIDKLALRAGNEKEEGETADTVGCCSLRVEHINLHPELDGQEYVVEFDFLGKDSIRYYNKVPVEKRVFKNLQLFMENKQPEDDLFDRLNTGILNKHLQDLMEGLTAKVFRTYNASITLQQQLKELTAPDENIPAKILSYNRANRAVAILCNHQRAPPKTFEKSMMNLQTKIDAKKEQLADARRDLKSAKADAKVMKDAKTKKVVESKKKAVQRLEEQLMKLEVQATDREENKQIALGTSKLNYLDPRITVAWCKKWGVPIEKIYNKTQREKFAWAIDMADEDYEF

## Cc1cc(O)c2c(c1)C(=O)c1c(I)c(O)c(I)c(O)c1C2=O
Staphylococcus aureus
  MIC: 8 µg/mL (≈ 15.3 µM)
Pseudomonas aeruginosa
  MIC: > 256 µg/mL
DNA topoisomerase 1
  inhibition (INH): Not Active
